From ChEMBL document CHEMBL4513216, “Probing the Open Global Health Chemical Diversity Library for Multistage-Active Starting Points for Next-Generation Antimalarials” (ACS Infect Dis, 2020)

Assay: Toxicity liver stage against HepG2, at 10uM
Format: cell-based
Set-up: test concentration 10 uM, cell line HepG2-A16-CD81EGFP
Settings: human, HepG2-A16-CD81EGFP cells; read-out: INHIBITION
Method in brief: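 Uninfected HepG2-A16-CD81EGFP cells, 3 × 10^3 per well, 1536-well, plated on prespotted compound at 10 μM final, parasite-free screening media added to match infected plates; puromycin 10 μM positive, DMSO 0.5% negative; run in parallel with 48 h PbLuc assay at 37 °C, 5% CO2; viability by CellTiter-Glo luminescence, normalized to controls.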

| Compound | cytotoxicity at 10 µM |
| --- | --- |
| CCCc1noc(CNc2ccc(C(=O)N3CCCC3)cc2C)n1 | -2.83% |
| CCCn1nccc1NC(=O)CN1CCCC1c1cccn1C (stereo not given) | -5.76% |
| CCCc1nc(C)cc(N2CCC3(CCC(=O)N(CCO)C3)CC2)n1 | -6.71% |
| Cc1nc(C2CCCN(C(=O)CCn3ccccc3=O)C2)no1 (stereo not given) | -9.35% |
| NC(=O)CC1CCCN(c2cncc(SCc3ccccc3)n2)C1 (stereo not given) | 11% |
| c1csc(N2CCN(Cc3cc4n(n3)CCNC4)CC2)n1 | -3.59% |
| Cc1ccc(OCCCC(=O)NC(C)c2nnc3n2CCC3)cc1 (stereo not given) | -15% |
| Cc1cc(C)c2c(N3CCCN(C(=O)C4CCC4)CC3)ncnc2n1 | -10.7% |
| Cc1cccc(C(=O)N2C[C@H](NS(C)(=O)=O)[C@@H]3OCCC[C@@H]32)n1 | -77.4% |
| CC(C)N(C)Cc1cc(=O)n2c(n1)CN(C(=O)c1ccc[nH]1)CCC2 | -105% |
| CCc1noc(CN(C)Cc2cc3ccc(Cl)cc3[nH]c2=O)n1 | 4.92% |
| O=C(CCOc1cccc(F)c1)N1CCCC(n2cncn2)C1 (stereo not given) | -0.192% |
| CC1(C)CC(N(Cc2cccnc2)Cc2cccnc2)CC(C)(C)N1 | 1.3% |
| O=C(Nc1cnc(C2CC2)nc1)N1CCC(CN2CCCC2)C1 (stereo not given) | 18.8% |
| Cc1nc[nH]c1-c1nccn1CCN1CCOC1=O | -5.58% |
| COc1cccc(CN2CC(=O)N(c3ccccc3C)CC2C)c1OC (stereo not given) | 2.24% |
| CC(=O)NC1CCCN(Cc2ccn(C)c(=O)c2)C1 (stereo not given) | 2.34% |
| Cc1cc(C2CCCN(Cc3ncc(C(C)C)o3)C2)n[nH]1 (stereo not given) | 4.29% |
| Cc1cccc2[nH]cc(CC(=O)N3CCC(Nc4cccnn4)CC3)c12 | -8.45% |
| COCc1noc(-c2cc(Cl)c3c(c2)OCO3)n1 | -4.05% |
| CC(=O)NC[C@@H]1C=C(C)[C@H](CC(=O)NCc2cccnc2)C[C@H]1C(C)C | 4.33% |
| COc1ccc(C2OC(COc3ccccc3Br)=NN2C(C)=O)cc1 (stereo not given) | 3.56% |
| CNC(=O)CCS(=O)(=O)Cc1cc(Cl)c2c(c1)OCCO2 | -4.89% |
| CC(C)(C)c1ncc2c(n1)CN(C(=O)c1ccc3[nH]cnc3c1)C2 | -2.62% |
| NC(=O)CN1CCCC(Cc2ccc(N)nn2)C1 (stereo not given) | -31.1% |
| CCC1(c2ccc(NS(=O)(=O)c3ccc(Cl)s3)cc2)CCC(=O)NC1=O (stereo not given) | 13.5% |
| CCn1cnnc1CNC(=O)N(C)Cc1ccc2c(c1)OCO2 | -5.83% |

| Compound | cytotoxicity at 10 µM |
| --- | --- |
| CCN(CC(C)O)C(=O)Nc1cnn(CCOC)c1 (stereo not given) | -11.6% |
| CCn1nc(C)c(C(=O)Nc2ccc3c(c2)C(C)(C)C(=O)N3C)c1C | 6.42% |
| CC(C)C1CN(S(=O)(=O)N(C)C)CCCN1Cc1ccc(F)cc1 (stereo not given) | 5.17% |
| CN(C)C(=O)c1ccc2c(c1)N(C)C(CC(=O)NCc1ccno1)CO2 (stereo not given) | 12.4% |
| CC(=O)c1cc(CC(=O)N2CCN(CCOc3ccccc3)CC2)cs1 | -5.48% |
| Cc1cnc(N2CCCn3c(nnc3CN(C)C(C)C)C2)nc1 | 4.42% |
| Cn1cc(NS(=O)(=O)CCOc2ccc(F)cc2)cn1 | -0.77% |
| CCCS(=O)(=O)N1CCC(NCc2c(C)nn(C)c2OC)CC1 | 7.01% |
| CCOCC(=O)N1C[C@@H]2CCN(c3cnccn3)C[C@@H]2C1 | 1.2% |
| CCCNC(=O)CNc1cc(C(=O)N2CCSCC2)ccc1C | -5.91% |
| CS(=O)(=O)N[C@@H]1CN(C(=O)c2cnccn2)[C@@H]2CCCO[C@@H]21 | -73.4% |
| CC(C)CSCCN1CCCN(S(C)(=O)=O)CC1 | -8.17% |
| O=C1O[C@@H]2CN(CCc3ccccc3)C[C@@H]2N1CCCN1CCOCC1 | -3.2% |
| O=c1[nH]ncc(NCCOc2ccc3c(c2)OCO3)c1Cl | 3.1% |
| CN1CCN(CC(C)(C)C)CC1CCO (stereo not given) | 1.88% |
| CC1c2ncc(Cn3cccn3)n2CCN1S(=O)(=O)C1CC1 (stereo not given) | -108% |
| CCOc1ccc(Cl)cc1NC(=O)N1CCC(n2cncn2)CC1 | 4.93% |
| CN(C)CC1(O)CCN(C(=O)Cc2ccc(Cl)c(Cl)c2)C1 (stereo not given) | -4% |
| CC(=O)N1CCOC2(CCN(C(=O)c3cnoc3C)CC2)C1 | -0.0788% |
| COc1ncc(CN2C[C@@H]3CC[C@@](O)(c4ccc(C)cn4)[C@@H]3C2)cn1 | -10.3% |
| Cc1nnc(SCCNC(=O)CC2CCc3ccccc32)s1 (stereo not given) | -3.13% |
| COc1ccc(CNCCC(=O)N2CCc3sccc3C2)cc1O | 4.48% |
| O=C(N[C@@H]1CN(Cc2ccccn2)[C@@H]2COC[C@@H]21)C1CCC1 | 8.67% |
| Cc1cccc(OCC(O)CN2CCN(c3nccs3)CC2)c1 (stereo not given) | 16.5% |
| CN1CCN(Cc2cnc3n2CCN(C(=O)N2CCCC2)C3)CC1 | -72.3% |
| O=C(C1CCC1)N1CCn2c(COc3ncccn3)nnc2C1 | 3.09% |
| CC(C)(C)C(=O)N1C[C@H](c2ccsc2)[C@H]2CN(C3CCCC3)CC[C@H]21 | 2.33% |

| Compound | cytotoxicity at 10 µM |
| --- | --- |
| NC(=O)C1CN(c2ncnc3c2Cc2ccccc2OC3)CCO1 (stereo not given) | 0.0255% |
| O=C(COCc1nc(-c2ccncc2)no1)N1CCCCCC1 | -8.83% |
| COCCN(Cc1ccc(C)o1)C(=O)Nc1ncc(C)s1 | 10% |
| Cc1ccc(CN2C[C@@H]3CCCO[C@@H]3[C@H](NC(=O)CC3CC3)C2)s1 | 19.9% |
| Cc1nc(C)n(CC2CCCN(Cc3nnc(-c4ccco4)o3)C2)n1 (stereo not given) | -8.33% |
| COc1ccccc1CNC(C)c1ccc(-n2ccnc2)cc1 (stereo not given) | 5.25% |
| CC(NCc1nnc2n1CCCC2)c1nc(-c2cccs2)no1 (stereo not given) | -39.5% |
| Cc1cn2nc(N3CCN(Cc4nc(C(C)C)no4)CC3)sc2n1 | -7.27% |
| COc1ccc(C)c2c1N(C(=O)c1ccc3nnc(C)n3c1)CCC2 | 2.84% |
| CN(C)CCNC(=O)c1ccc(OC2CCN(C3CCC3)CC2)c(Cl)c1 | -5.89% |
| CC(C)COc1cccc(-c2nc3c([nH]2)CCNC3)c1 | 4.48% |
| O=C(O)c1cc(S(=O)(=O)Nc2cnn(C3CCOCC3)c2)ccc1F | -10.9% |
| O=C(NC1CC2(CCN(CCO)CC2)c2ccccc21)c1ccsc1 (stereo not given) | -14.2% |
| CNC(=O)C1CCC2(CCN(c3ncc(C)cn3)CC2)CO1 (stereo not given) | -4.66% |
| COc1ccc(CN2CCC3(CC2)CN(c2ccccn2)CCO3)cc1 | 2.87% |
| O=C(O)c1cc2c(nc1O)CC(c1cccc(Cl)c1)CC2=O (stereo not given) | 9.56% |
| CC(C)n1cc(CN2CCCN(C(=O)C3(C)CCOCC3)CC2)cn1 | -48.2% |
| CCCn1cnc2c1CN(C(=O)c1ccc(F)cc1)[C@H](C(=O)OC)C2 | 4.94% |
| COc1cc(N2CCCC(c3nccn3CCN(C)C)C2)nc(N)n1 (stereo not given) | -9.6% |
| CCSCc1cccc(NC2CCN(C)C2=O)c1 (stereo not given) | 1.18% |
| Cc1nn(-c2ncnc3[nH]cnc23)c2c1C(C(C)(C)C)CC(=O)N2 (stereo not given) | 5.08% |
| Cc1cccc(N2CCN(C(=O)CN3CCC(C(N)=O)CC3)CC2)c1 | 4.52% |
| CC(C)COC(C)C(=O)N1CCC(C)CC1 (stereo not given) | 2.95% |
| COc1cccn(CC(=O)N(C)CCSC)c1=O | 5.03% |
| CC(C)c1nnc2n1CC(CNCc1ccsc1)CC2 (stereo not given) | -1.61% |
| Cc1noc([C@@]23CCO[C@@H]2CCN(C(=O)c2sccc2C)C3)n1 | -8.23% |
